Data set [1] relates to A-431. The data set is described as follows: Cytotoxicity against human A431 cells after 24 hrs by MTT assay. It counts as functional, cell-based. The note with it: A-431, 24 h. The method in brief:
(§1)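 MTT assay. Cells were seeded at 50,000 cells/mL in medium with 10% fetal calf serum and grown for two days at 37 °C, 10% CO2. Serial dilutions of compound were then added for 24 h. MTT was added (final 0.5 mg/mL) for 2 h, and the formazan was pelleted, washed, dissolved in isopropanol with 0.4% HCl and read at 590 nm. IC50 is the concentration giving 50% of untreated-control absorbance, taken from dose-response curves; mean of two parallel experiments.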
A general note: Tetrazolium assays rely on reduction of a dye to a coloured formazan, in cell work by metabolically active cells.

The test system of data set [2] is MCF7. The data set is described as follows: Induction of Cell cycle arrest in human MCF7 cells assessed as G2/M phase cells at IC50 concentration after 24 hrs by PI-staining based flow cytometric analysis (reference value: 13%). It counts as functional. Summed up:
(§2)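 MCF-7 cells (10^6) were treated for 24 h, with methanol as the vehicle control. Cells were fixed in cold 70% methanol at 4 °C for one day, washed with PBS, and permeabilized with 0.1% saponin in PBS. They were stained with propidium iodide plus RNase for 30 min. DNA content was read by flow cytometry, giving percentages of cells per cell-cycle phase.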

Data set [3] concerns Saccharomyces cerevisiae. Kind of data set: Growth inhibition of wild type Saccharomyces cerevisiae BY4741 at 20 ug/disc after 24 to 48 hrs by agar diffusion assay. It counts as functional. The note with it: read-out: DIZ. Summed up: (§3)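 S. cerevisiae deletion mutants or wild type grown on YPD, seeded into liquid agar medium at an optical density of 0.1. 6 mm paper discs soaked with methanolic compound solution were placed on the plates and incubated at 30 °C. Growth was checked after 1 and 2 days, and the inhibition zone diameter was recorded in mm.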
A general note: A growth-free zone around the sample is the usual read-out of agar diffusion tests.

Data set [4] has as its system A-431. Kind of data set: Induction of apoptosis in human A431 cells assessed as late apoptotic cells at 8 uM after 12 hrs by FITC-annexin V/PI staining-based flow cytometric analysis (reference value: 7.4%). It counts as functional. (In general: In flow cytometry, cells or beads pass a laser one at a time.)
Data set [5] relates to Saccharomyces cerevisiae. Kind of data set: Growth inhibition of GTT2-deficient Saccharomyces cerevisiae YLL060C mutant at 20 ug/disc after 24 to 48 hrs by agar diffusion assay. It counts as functional. Conditions: read-out: DIZ. The method in brief: as §3
Data set [6] relates to A-431. The data set is described as follows: Induction of apoptosis in human A431 cells assessed as early apoptotic cells at 8 uM after 12 hrs by FITC-annexin V/PI staining-based flow cytometric analysis (reference value: 0.6%). It counts as functional.
The next data set concerns A498. Kind of data set: Cytotoxicity against human A498 cells after 24 hrs by MTT assay. It counts as functional, cell-based. Conditions: A498, 24 h. The method in brief:
as §1

In data set [7] the test system is MCF7. Kind of data set: Induction of oxidative stress in human MCF7 cells assessed as decrease in GSH level at 5 uM after 1 hr by DTNB assay relative to control. It counts as functional. Also on record: scale not given: the % may be the effect or the level left. Summed up:
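MCF-7 cells (10^6) were treated for 1 h at 37 °C, trypsinized, and washed twice with cold PBS. GSH was extracted with chilled 5% metaphosphoric acid at 4 °C for 2 h, then the lysate was centrifuged. Supernatant was mixed with 0.2 M sodium phosphate pH 8.0 and 0.04 mM DTNB for 10 min at room temperature. Absorbance was read at 412 nm against a reagent blank, and GSH was quantified from a standard curve.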

Data set [8] has as its system A-431. Kind of data set: Induction of apoptosis in human A431 cells assessed as late apoptotic cells at 13 uM after 12 hrs by FITC-annexin V/PI staining-based flow cytometric analysis (reference value: 7.4%). It counts as functional.
Data set [9] concerns MCF7. Kind of data set: Induction of Cell cycle arrest in human MCF7 cells assessed as G0/1 phase cells at IC50 concentration after 24 hrs by PI-staining based flow cytometric analysis (reference value: 68%). It counts as functional. Summed up: as §2
Data set [10] has as its system Saccharomyces cerevisiae. The data set is described as follows: Growth inhibition of RCK1-deficient Saccharomyces cerevisiae YGL158W mutant at 20 ug/disc after 24 to 48 hrs by agar diffusion assay. Conditions: read-out: DIZ. It counts as functional. Summed up:
as §3

Data set [11] concerns Saccharomyces cerevisiae. The data set is described as follows: Growth inhibition of GSH2-deficient Saccharomyces cerevisiae YOL049W mutant at 20 ug/disc after 24 to 48 hrs by agar diffusion assay. It counts as functional. The note with it: read-out: DIZ. The method in brief: as §3
Data set [12] deals with Saccharomyces cerevisiae. Kind of data set: Growth inhibition of WSC4-deficient Saccharomyces cerevisiae YHL028W mutant at 20 ug/disc 24 to 48 hrs by agar diffusion assay. It counts as functional. Conditions: read-out: DIZ. Summed up: as §3
For data set [13], the system named is A-431. The data set is described as follows: Induction of apoptosis in human A431 cells assessed as early apoptotic cells at 13 uM after 12 hrs by FITC-annexin V/PI staining-based flow cytometric analysis (reference value: 0.6%). It counts as functional.
Data set [14] relates to Saccharomyces cerevisiae. Kind of data set: Growth inhibition of SOD2-deficient Saccharomyces cerevisiae YHR008C mutant at 20 ug/disc 24 to 48 hrs by agar diffusion assay. Conditions: read-out: DIZ. It counts as functional. Summed up: as §3
Data set [15] has as its system A-431. The data set is described as follows: Induction of apoptosis in human A431 cells assessed as late apoptotic cells at 11 uM after 12 hrs by FITC-annexin V/PI staining-based flow cytometric analysis (reference value: 7.4%). It counts as functional.
The test system of data set [16] is A-431. The data set is described as follows: Induction of apoptosis in human A431 cells after 12 hrs by FITC-annexin V/PI staining-based flow cytometric analysis. It counts as functional, cell-based.
The subject of data set [17] is Saccharomyces cerevisiae. Kind of data set: Growth inhibition of COX17-deficient Saccharomyces cerevisiae YLL009C mutant at 20 ug/disc after 24 to 48 hrs by agar diffusion assay. Conditions: read-out: DIZ. It counts as functional. Summed up:
as §3

Data set [18] is described as follows: Cytotoxicity against human PHF cells after 24 hrs by MTT assay. It counts as cell-based. The method in brief: as §1
In data set [19] the test system is Saccharomyces cerevisiae. The data set is described as follows: Growth inhibition of UFD2-deficient Saccharomyces cerevisiae YDL190C mutant at 20 ug/disc after 24 to 48 hrs by agar diffusion assay. It counts as functional. The note with it: read-out: DIZ. The method in brief:
as §3

Data set [20] concerns Saccharomyces cerevisiae. Kind of data set: Growth inhibition of SOD1-deficient Saccharomyces cerevisiae YJR104C mutant at 20 ug/disc after 24 to 48 hrs by agar diffusion assay. It counts as functional. Conditions: read-out: DIZ. Summed up:
as §3

Data set [21] has as its system Saccharomyces cerevisiae. The data set is described as follows: Growth inhibition of PST2-deficient Saccharomyces cerevisiae YDR032C mutant at 20 ug/disc 24 to 48 hrs by agar diffusion assay. It counts as functional. The note with it: read-out: DIZ. The method in brief: as §3
Data set [22] has as its system MCF7. Kind of data set: Cytotoxicity against human MCF7 cells after 24 hrs by MTT assay. It counts as functional, cell-based. The note with it: MCF7, 24 h. Summed up: as §1
Data set [23] has as its system HUVEC. The data set is described as follows: Cytotoxicity against human HUVEC cells after 24 hrs by MTT assay. It counts as cell-based. The method in brief: as §1
In data set [24] the test system is A-431. Kind of data set: Induction of apoptosis in human A431 cells assessed as early apoptotic cells at 11 uM after 12 hrs by FITC-annexin V/PI staining-based flow cytometric analysis (reference value: 0.6%). It counts as functional.
For data set [25], the system named is MCF7. Kind of data set: Induction of Cell cycle arrest in human MCF7 cells assessed as S phase cells at IC50 concentration after 24 hrs by PI-staining based flow cytometric analysis (reference value: 19%). It counts as functional. The method in brief: as §2
In data set [26] the test system is Saccharomyces cerevisiae. Kind of data set: Growth inhibition of POS5-deficient Saccharomyces cerevisiae YPL188W mutant at 20 ug/disc after 24 to 48 hrs by agar diffusion assay. It counts as functional. Conditions: read-out: DIZ. The method in brief:
as §3

Data set [27] concerns A-431. Kind of data set: Induction of apoptosis in human A431 cells assessed as caspase3/7 activation at 2.8 uM after 24 hrs by caspase-Glo assay. It counts as functional, cell-based. The method in brief:
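A-431 cells (20,000/well, 384-well) were incubated with compound for 1, 2, 4, 6, 12 and 24 h in the dark at 37 °C, 5% CO2. Caspase-Glo 3/7 reagent was added for 30 min at room temperature in the dark. Luminescence was then read on a plate luminometer.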

Data set [28] concerns HUVEC. The data set is described as follows: Induction of oxidative stress in human HUVEC cells assessed as increase in superoxide free radical production after 1 hr by DHE-based by fluorescence spectrophotometric analysis. It counts as cell-based. Summed up:
(§4)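 Cells were seeded at 10^5 per well and given graded compound concentrations for 1 h. They were then loaded with DHE or DCF probe for 30 min in the dark. Fluorescence was read immediately: DHE ex 540/em 600 nm; DCF ex 485/em 528 nm. Results were expressed as arbitrary units per 10^5 cells.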

Data set [29] has as its system A-431. The data set is described as follows: Induction of oxidative stress in human A431 cells assessed as increase in superoxide free radical production after 1 hr by DHE-based by fluorescence spectrophotometric analysis. It counts as functional, cell-based. Summed up:
as §4

The subject of data set [30] is HUVEC. The data set is described as follows: Induction of oxidative stress in human HUVEC cells assessed as increase in hydrogen peroxide free radical production after 1 hr by DCF-based fluorescence spectrophotometric analysis. It counts as cell-based. The method in brief: as §4

This note sets out measurements from ChEMBL document CHEMBL2177069, “Novel peptidomimetic compounds containing redox active chalcogens and quinones as potential anticancer agents” (Eur J Med Chem, 2012).

For orientation: IC50 means the concentration that gives 50% inhibition.

The source made the active and inactive calls. The calls are words filed in the database; no cut-off is given here.

Consider `CC1=C([Se]CC(OC(=O)CC[Se]c2ccccc2)C(=O)NCCCCCC(=O)OCc2ccccc2)C(=O)c2ccccc2C1=O` (configuration not stated), for which the IC50 worked out at 4 µM in the data set on A-431 [1]; 4 µM in the data set with A498; 6 µM in [18]; 9 µM with MCF7 [22]; 3 µM in the data set on HUVEC [23]. The Activity is 6% in the data set with MCF7 [2]; 12.9% in the data set with A-431 [4]; 2.5% in the data set with A-431 [6]; 62% with MCF7 [7]; 29.3% in the data set with A-431 [8]; 87% with MCF7 [9]. Also, the Activity in the data set on A-431 [13] was 4.1%; in the data set with A-431 [15] it was 13.1%; with A-431 [16] it was “Dose-dependent effect”; in the data set on A-431 [24] it was 7.7%; in the data set on MCF7 [25] it was 6.8%. The zone of inhibition at 20 µg/disc was 0 mm in the data set on Saccharomyces cerevisiae [3]; 25 mm in the data set on Saccharomyces cerevisiae [5]; 15 mm in the data set on Saccharomyces cerevisiae [10]; 15 mm in the data set with Saccharomyces cerevisiae [11]; 26 mm in the data set on Saccharomyces cerevisiae [12]; 19 mm in the data set on Saccharomyces cerevisiae [14]. In addition, the zone of inhibition at 20 µg/disc in the data set on Saccharomyces cerevisiae [17] turned out to be 15 mm; with Saccharomyces cerevisiae [19], 15 mm; in the data set on Saccharomyces cerevisiae [20] it was 14 mm; in the data set with Saccharomyces cerevisiae [21] it was 16 mm; in the data set on Saccharomyces cerevisiae [26], 17 mm. For the same compound, the result with A-431 [27] was Active.

As to `CC1=C(SCCC(=O)OC(CC[Se]c2ccccc2)C(=O)NC(C)(C)C)C(=O)c2ccccc2C1=O` (configuration not stated), the IC50 in the data set with A-431 [1] was > 100 µM; with A498 it was > 100 µM; in data set [18], 11 µM; with MCF7 [22], 26 µM; in the data set on HUVEC [23], 13 µM. The Activity entry with HUVEC [28] and in the data set with HUVEC [30] was “Non-toxic” each time. Also, the result with A-431 [29] was Active. Moreover, the zone of inhibition at 20 µg/disc turned out to be 0 mm in the data set on Saccharomyces cerevisiae [3]; 0 mm in the data set on Saccharomyces cerevisiae [5]; 0 mm in the data set with Saccharomyces cerevisiae [10]; 0 mm in the data set with Saccharomyces cerevisiae [11]; 11 mm with Saccharomyces cerevisiae [12]; 0 mm in the data set on Saccharomyces cerevisiae [14]. The zone of inhibition at 20 µg/disc with Saccharomyces cerevisiae [17] is 10 mm; with Saccharomyces cerevisiae [19] it was 10 mm; in the data set on Saccharomyces cerevisiae [20], 10 mm; in the data set with Saccharomyces cerevisiae [21], 12 mm; in the data set with Saccharomyces cerevisiae [26] it was 0 mm.
